A selection: hits, their analogues and other compounds. The true share with any hit is near 1.7%.
GASC-1 inh: human JMJD2C demethylase inhibition. inhibition, % at 2.35 µM. AID 2099. Q9H3R0. GST-JMJD2C(1-420) H3K9me3 demethylation, DELFIA europium. 330,000 tested, 0.069% active;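 active means more than half of a compound's replicate wells show inhibition beyond 50%, single wells judged on their own value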;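 further: signal counts dimethyl H3K9 product captured on neutravidin plate; 0% = median of DMSO wells and 100% = 0.3 times that DMSO median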
PP5 inh: PP5 (human) phosphatase inhibition. P53041. purified PP5c, OMFP substrate fluorescence. inhibition, % at 6.7 µM. AID 1987. 320,000 tested, 0.18% active;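 active means inhibition above the campaign's mean inhibition across all tested compounds plus 3 SD, cut at about 9.5% in these data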;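 further: 0% = DMSO only and 100% = 100 µM cantharidin control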
HTR2A ag: agonists of mouse serotonin 5-HT2A receptor (HTR2A); P35363; CHO-K1 mHTR2A beta-arrestin complementation, luminescence; percent of 30 µM serotonin response; activation, % at 7.6 µM; 360,000 tested, 0.66% active;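 active means activation above a run cutoff, the mean activation of all tested compounds plus 3 SD, cut at about 14% in these data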;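 further: 0% = plate median of compound wells and 100% = 30 µM serotonin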
Target sequence (P35363 whole entry, looked up): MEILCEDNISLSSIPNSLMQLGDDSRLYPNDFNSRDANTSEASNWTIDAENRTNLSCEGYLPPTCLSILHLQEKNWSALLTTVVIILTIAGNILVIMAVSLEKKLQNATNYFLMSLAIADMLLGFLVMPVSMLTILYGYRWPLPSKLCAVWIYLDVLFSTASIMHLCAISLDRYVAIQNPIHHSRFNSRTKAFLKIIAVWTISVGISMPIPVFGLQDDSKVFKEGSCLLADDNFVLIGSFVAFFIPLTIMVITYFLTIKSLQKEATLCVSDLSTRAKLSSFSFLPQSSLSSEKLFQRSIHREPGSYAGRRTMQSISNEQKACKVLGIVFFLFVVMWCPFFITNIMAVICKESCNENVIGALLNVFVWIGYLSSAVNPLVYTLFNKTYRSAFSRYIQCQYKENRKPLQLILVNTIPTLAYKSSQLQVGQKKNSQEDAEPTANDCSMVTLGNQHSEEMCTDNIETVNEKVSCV
T cell modulator: modulates CD8 T cell binding to vesicles | 2C CD8+ T cell-vesicle binding, flow cytometry; stronger effect = lower value | AID 2052 | response (vesicle binding), % at 7 µM | 330,000 tested, 0.068% active;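 active means response, share of CD8 T cells binding vesicles, and their 90th percentile fluorescence all below set limits, cut at about 80% in these data, passing the limit was not always enough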;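 further: values below 100% mean blocked vesicle binding to the CD8+ T cells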
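System: murine 2C transgenic CD8+ T lymphocytes; also added: QL9-loaded Drosophila micro-vesicles; times: binding 1.5 h at 37 °C; measured by: flow cytometry, PE anti-B7-1 (FL2) versus Alexa647 anti-CD8 (FL8), PFA-fixed; control set: Peptide-free naked vesicles (low) and QL9 vesicles with 0.7% DMSO vehicle (high)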
PP1 counter: blocks human PP1-alpha phosphatase, a PP5 counter-screen. purified PP1alpha, OMFP fluorescence. 320,000 tested, 0.9% active. inhibition, % at 6.7 µM. P62136;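 active means inhibition above the mean inhibition of all tested compounds plus 3 SD, computed separately for each screening campaign, cut at about 15% in these data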
OPRM1 ag: OPRM1 agonism in mouse HTR2A counterscreen. U2OS OPRM1 beta-arrestin PathHunter, luminescence; DMSO 0%, DAMGO 9.3 µM 100%. AID 624380. shares compounds with HTR2A ag. 2,300 tested, 5.3% active. activation, % at 9.3 µM;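 active means mean activation above the mean of DMSO-only wells plus 3 SD, cut at about 0.5% in these data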
m5-HT2A ag conf: mouse HTR2A agonism confirmed | shares compounds with HTR2A ag | CHO-K1 PathHunter beta-arrestin recruitment, luminescence; DMSO 0%, 30 µM serotonin 100% | activation, % at 7.6 µM | 2,300 tested, 19% active | AID 624381;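 active means mean activation across triplicates above the hit threshold derived in the original primary screen, cut at about 15% in these data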
* hit, by the source's call; i = inactive; . = not tested or not shown.

SMILES | GASC-1 inh | PP5 inh | HTR2A ag | T cell modulator | PP1 counter | OPRM1 ag | m5-HT2A ag conf
CC(C)OC(=O)NC(Nc1ccccc1C(=O)O)(C(F)(F)F)C(F)(F)F | 4 | -3 | 22* | 448 | 0 | 0 | 1
CC(C)(C)C(=O)n1nc(-c2ccccc2)oc1=O | -1 | 0 | 16* | 556 | -3 | -1 | -4
CC1CCCC(C)N1CC(O)COCC1COc2ccccc2O1 (configuration not stated) | -2 | 2 | 0 | 312 | -7 | . | .
Cc1ccc(S(=O)(=O)Nc2ccccc2N=Cc2c(F)c(F)c(F)c(F)c2F)cc1 | . | . | 11 | . | . | . | .
COC(=O)c1ccn(CSc2cc(Cl)ccc2Cl)n1 | 7 | 0 | 21* | 713 | -4 | 0.6* | 4
CC1CN(C(=O)CS(=O)(=O)Cc2ccc(Cl)cc2)CC(C)O1 (configuration not stated) | -6 | 4 | 15* | 278 | 1 | -1 | 1
O=C(CNC(=O)c1cccs1)OCC(=O)c1ccccc1Cl | . | -1 | 0 | 294 | -3 | . | .
Cc1cnc(N)nc1-c1ccccc1 | . | . | 29* | . | . | 0 | -4
CC1(C)NC(=S)NC1=S | . | . | 17* | . | . | -1 | -2
Cc1ccc(C(CNC(=O)c2ccco2)N2CCN(C)CC2)cc1 (configuration not stated) | -4 | -1 | -5 | 607 | -4 | . | .
CCN1CCN(c2cc3c(nn2)Oc2ccccc2N3C)CC1 | -5 | 3 | -7 | 224 | -3 | . | .
O=C(NCC(c1ccco1)N1CCN(c2ccccc2F)CC1)c1ccco1 (configuration not stated) | 93 | -2 | 15* | 197 | -4 | -1 | 36*
Cc1ccc(-c2ccnc(=S)[nH]2)cc1 | -32 | 0 | 15* | 125 | 1 | -1 | 1
COc1ccc(CCNC(=O)c2c(Cl)ccc(Cl)c2OC)cc1OC | -1 | -4 | 31* | 319 | 0 | -1 | -5
CN(C)C(=O)c1cnc(Cc2c[nH]c3ccccc23)c(I)c1 | . | . | 2 | . | . | . | .
COc1ccc(C2/C=C\CN(C(=O)C3CCCC3)CC(=O)N2Cc2ccc(F)cc2)cc1 (configuration not stated) | 3 | 0 | 24* | 396 | 5 | -1 | 62*
CCn1ccnc1CNC(=O)C1CCC(=O)N(Cc2cccc(C(F)(F)F)c2)C1 (configuration not stated) | -18 | 1 | 6 | 88 | -2 | . | .
Cc1cccc(OCC(=O)Nc2nnc(S(=O)(=O)N3CCC(C)CC3)s2)c1 | 1 | -3 | 17* | 556 | 4 | -1 | -2
Cc1cc(NC(=O)CSc2c[nH]c3ccccc23)no1 | -4 | -7 | 1 | 127 | -3 | . | .
CCOC(=O)c1sc2nc3c(SCC(=O)O)cc(C(=O)c4ccccc4O)cn3c(=O)c2c1C | 7 | 1 | 0 | 333 | 13 | . | .
CCOC(=O)N1CCC(N2C(=O)c3ccccc3C2Nc2cccnc2)CC1 (configuration not stated) | 17 | 0 | 19* | 217 | -4 | 0 | -1
CCc1ccc(/C=N/Nc2ncnc3nc[nH]c23)cc1 | 10 | 0 | -7 | 428 | -1 | . | .
COc1ccc(C)c2sc(N(CCCN(C)C)C(=O)c3ccc4c(c3)OCCO4)nc12 | 2 | -1 | 21* | 237 | -3 | -1 | 5
Oc1cc2c(cc1CN1CCN(c3ncccn3)CC1)OCO2 | -13 | 0 | 17* | 304 | 0 | -1 | 123*
COc1ccc(OCC(NS(=O)(=O)c2ccc(-n3cnnn3)cc2)C(C)C)cc1 (configuration not stated) | -34 | -5 | 2 | 201 | -8 | . | .
SMILES | GASC-1 inh | PP5 inh | HTR2A ag | T cell modulator | PP1 counter | OPRM1 ag | m5-HT2A ag conf
O=[N+]([O-])c1cccc(-c2ccc(/C=N/NC(=S)NCc3ccco3)o2)c1 | 3 | 3 | 20* | 85 | 2 | 0 | -1
CCCc1[nH]nc2c1C(c1ccsc1)C(C#N)=C(N)O2 (configuration not stated) | -2 | -3 | 21* | 259 | -2 | -1 | -4
COc1cccc(C(=O)Nc2nnc(S(=O)(=O)N(C)Cc3ccccc3)s2)c1 | 6 | -1 | 22* | 451 | -1 | 0 | 0
O=C(CSC1=NNC(c2ccccn2)S1)Nc1ccc(C(F)(F)F)cc1 (configuration not stated) | -8 | 1 | 3 | 458 | -3 | . | .
Cc1nc2cc(C(=O)NCc3cccnc3)ccc2n1-c1ccc(F)cc1F | 1 | 0 | -2 | 344 | -3 | . | .
Cn1c(NCc2ccccc2Cl)nc2ccccc21 | 3 | 1 | 20* | 286 | 0 | -1 | 2
CCNC(=O)N(C)c1c(CC)nc2ccc(C(=O)N3CCN(C(C)=O)CC3)cn12 | . | . | -3 | . | . | . | .
CN1C2CCC1CC(NS(=O)(=O)c1ccc(C#N)cc1)C2 (configuration not stated) | 8 | -2 | 16* | 194 | 0 | -1 | -2
Cc1ccc(C(=O)Oc2ccc(N3C(=O)CCC3=O)c(C)c2)cc1 | 1 | -1 | 4 | 106 | -3 | . | .
CCCN1CNC(=S)N(CC2CCCO2)C1 (configuration not stated) | 0 | 2 | 6 | 211 | -3 | . | .
CCC1(c2ccccc2)NC(=O)N(CC(=O)N(C)CC(=O)Nc2cccc(OC)c2)C1=O (configuration not stated) | -3 | 2 | 15* | 168 | -3 | 0 | 3
CC(NC(=O)COC(=O)c1ccc2c(=O)n3c(nc2c1)CCCCC3)c1ccc(F)cc1 (configuration not stated) | . | . | 2 | . | . | . | .
Cc1[nH]c2ccccc2c1/C=N/NC(=O)c1cc(C(C)C)[nH]n1 | -13 | 1 | -5 | 395 | -3 | . | .
O=[N+]([O-])c1cccc(/C=N/Nc2nc(C(Cl)(Cl)Cl)nc3ccccc23)c1 | 6 | 0 | 4 | 242 | 0 | . | .
Cc1ccc(/C=C(\NC(=O)c2ccccc2)C(=O)N2CCCC2C(=O)O)cc1 (configuration not stated) | 4 | -4 | -1 | 456 | -3 | . | .
CN(C)c1ccc(C(O)P(=O)(OCc2ccccc2)c2ccc(N(C)C)cc2)cc1 (configuration not stated) | -26 | 2 | -6 | 609 | -2 | . | .
Cc1c(Cc2ccc3c(c2)OCO3)sc(NC(=O)c2ccccc2)c1C(N)=O | 2 | 3 | 15* | 557 | 9 | 0 | 2
COc1ccc(C2c3c(ncn(CCN4CCOCC4)c3=N)Oc3ccc4ccccc4c32)cc1OC (configuration not stated) | 9 | 3 | -2 | 78 | -1 | . | .
O=C(CN1C(=O)NC2(CCc3ccccc32)C1=O)NCc1ccc(Cl)cc1 (configuration not stated) | . | . | 6 | 424 | . | . | .
CCC12CC1(C(=O)OC)C(=O)N1CCc3c([nH]c4ccccc34)C12 (configuration not stated) | . | . | 37* | . | . | 0 | 28*

Screens as filed in PubChem.
